# Key:
# [1] = molecular target: Neuraminidase (Influenza A virus (A/Puerto Rico/8/1934(H1N1)), UniProt P03468); assay: Inhibition of neuraminidase activity in Influenza A virus (A/PR/8/34 (H1N1)) infected in MDCK cells using 4-MU-NANA as substrate pretreated for 30 mins followed by substrate addition measured after 2 hrs by fluorescence assay; format: cell-based
# [2] = Cytotoxicity against MDCK cells after 2 days by MTT assay; format: cell-based, Canis lupus familiaris; conditions: dog
# Summary of the method: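 Uninfected MDCK cells seeded at 1 × 10^5 cells/well and grown 24 h. Washed with PBS, then exposed to graded compound concentrations in fresh DMEM, each in triplicate, for 2 days. Viability by MTT (2 mg/mL), 4 h further incubation; CC50.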
# [3] = Inhibition of neuraminidase activity in H9N2 A/chicken/Korea/01210/2001 infected in MDCK cells using 4-MU-NANA as substrate pretreated for 30 mins followed by substrate addition measured after 2 hrs by fluorescence assay; format: cell-based, H9N2 subtype; conditions: Influenza A virus, A/chicken/Korea/01210/2001, MDCK
# Influenza A virus = assay: Antiviral activity against Influenza A virus (A/PR/8/34 (H1N1)) infected in MDCK cells assessed as reduction in virus-induced cytopathic effect after 3 days by MTT assay; format: functional, organism-based; conditions: A/Puerto Rico/8/1934(H1N1), 72 h
# Summary of the method: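 MDCK cells grown in DMEM with 10% FBS at 37 °C and 5% CO2, seeded at 1 × 10^5 cells/well, and cultured 24 h. Infected 2 h in DMEM with 0.15 μg/mL trypsin and 5 μg/mL BSA, then given DMEM with 10 μg/mL trypsin and a range of compound concentrations, in triplicate. After 3 days, MTT (2 mg/mL) added for 4 h at 37 °C; formazan dissolved in DMSO, A550 read; EC50.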
# Sequence of Neuraminidase (Influenza A virus (A/Puerto Rico/8/1934(H1N1)), UniProt P03468) (P03468 whole entry): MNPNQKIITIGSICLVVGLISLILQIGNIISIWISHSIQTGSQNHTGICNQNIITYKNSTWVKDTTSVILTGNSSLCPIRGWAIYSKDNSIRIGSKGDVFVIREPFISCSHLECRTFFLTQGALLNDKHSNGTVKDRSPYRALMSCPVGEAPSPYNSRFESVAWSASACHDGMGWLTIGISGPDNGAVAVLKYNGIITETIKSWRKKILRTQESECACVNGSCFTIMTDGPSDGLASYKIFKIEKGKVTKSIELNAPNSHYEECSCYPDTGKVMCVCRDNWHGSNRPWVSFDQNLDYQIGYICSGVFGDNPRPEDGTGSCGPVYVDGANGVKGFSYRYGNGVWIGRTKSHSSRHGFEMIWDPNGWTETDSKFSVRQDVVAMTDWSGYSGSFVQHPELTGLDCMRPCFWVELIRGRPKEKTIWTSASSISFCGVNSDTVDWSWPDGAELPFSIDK
smiles,measurement,setting,value
COc1ccc(O)c([C@@H]2CC(=O)c3c(O)c(C)c(O)c(C)c3O2)c1,IC50,[1],24.5 µM
same,CC50 at 48 h,[2],> 100 µM
same,IC50,[3],24.6 µM
same,EC50,Influenza A virus,23 µM
COc1cc(O)cc([C@@H]2CC(=O)c3c(O)c(C)c(O)c(C)c3O2)c1,IC50,[1],24.4 µM
same,CC50 at 48 h,[2],> 100 µM
same,IC50,[3],23.1 µM
same,EC50,Influenza A virus,21.4 µM
Cc1c(O)c(C)c2c(c1O)C(=O)C[C@@H](c1ccccc1O)O2,IC50,[1],23.9 µM
same,CC50 at 48 h,[2],> 100 µM
same,IC50,[3],24.1 µM
same,EC50,Influenza A virus,22.9 µM
CCOC(=O)C1=C[C@@H](OC(CC)CC)[C@H](NC(C)=O)[C@@H](N)C1 [OSELTAMIVIR],IC50,[3],0.0191 µM
same,EC50,Influenza A virus,0.6 µM
Cc1c(O)c(C)c2c(c1O)C(=O)C[C@@H](c1ccccc1)O2 [DEMETHOXYMATTEUCINOL],IC50,[1],30.3 µM
same,CC50 at 48 h,[2],77.6 µM
same,IC50,[3],31.3 µM
same,EC50,Influenza A virus,30.7 µM
COc1ccc([C@@H]2CC(=O)c3c(O)c(C)c(O)c(C)c3O2)cc1,IC50,[1],25.2 µM
same,CC50 at 48 h,[2],> 100 µM
same,IC50,[3],27.2 µM
same,EC50,Influenza A virus,26.9 µM

# Reference: ChEMBL document CHEMBL4130469, “C-Methylated Flavonoid Glycosides from Pentarhizidium orientale Rhizomes and Their Inhibitory Effects on the H1N1 Influenza Virus” (J Nat Prod, 2017)
